Measurements taken from ChEMBL document CHEMBL1921722, “In vitro and in vivo evaluation of select kahalalide F analogs with antitumor and antifungal activities” (Bioorg Med Chem, 2011).
pIC50: −log10 of the molar value. Converted amounts (≈) assume the structure as drawn.

Tests used:
HT-29 = assay: Cytotoxicity against human HT-29 cells assessed as cell growth at 800 nM by sulforhodamine B assay relative to control; format: functional; settings: read-out: Activity
OVCAR-5 [1] = assay: Cytotoxicity against human OVCAR5 cells assessed as cell growth at 8 uM by sulforhodamine B assay relative to control; format: functional; settings: read-out: Activity
OVCAR-3 [2] = assay: Cytotoxicity against human OVCAR3 cells assessed as cell growth at 80 uM by sulforhodamine B assay relative to control; format: functional; settings: read-out: Activity
SN12C = assay: Cytotoxicity against human SN12C cells assessed as cell growth at 800 nM by sulforhodamine B assay relative to control; format: functional; settings: read-out: Activity
HCT-116 = assay: Cytotoxicity against human HCT116 cells assessed as cell growth at 8 uM by sulforhodamine B assay relative to control; format: functional; settings: read-out: Activity
MDA-MB-435 = assay: Cytotoxicity against human MDA-MB-435 cells assessed as cell growth at 80 uM by sulforhodamine B assay relative to control; format: functional; settings: read-out: Activity
MDA-MB-231 = assay: Cytotoxicity against human MDA-MB-231 cells by sulforhodamine B assay; format: functional
Procedure, shortened: (§1)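 NCI Developmental Therapeutics Program 60-cell-line human tumor panel screen, run at NCI. A single-concentration pre-screen was followed by a five-concentration dose-response in 10-fold steps. GI50 is the concentration that reduces growth of treated cells to half that of untreated control cells. TGI is the concentration that completely halts growth.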

PC-3 = assay: Cytotoxicity against human PC3 cells assessed as cell growth at 8 nM by sulforhodamine B assay relative to control; format: functional; settings: read-out: Activity
EKVX [3] = assay: Cytotoxicity against human EKVX cells by sulforhodamine B assay; format: functional
Procedure, shortened: (§2)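 Run by the NCI Developmental Therapeutics Program on its 60-line human tumour cell panel using the standard procedure. Compounds went through a single-concentration prescreen first, and those active by NCI criteria went on to a five-concentration growth-inhibition test. GI50 is the concentration that cuts growth of treated cells to half that of untreated control cells.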

SR = assay: Cytotoxicity against human SR cells by sulforhodamine B assay; format: functional; procedure, shortened: as §1
SNB-19 = assay: Cytotoxicity against human SNB19 cells assessed as cell growth at 800 nM by sulforhodamine B assay relative to control; format: functional; settings: read-out: Activity
UACC-257 = assay: Cytotoxicity against human UACC257 cells assessed as cell growth at 80 uM by sulforhodamine B assay relative to control; format: functional; settings: read-out: Activity
SK-MEL-5 = assay: Cytotoxicity against human SK-MEL-5 cells assessed as cell growth at 8 nM by sulforhodamine B assay relative to control; format: functional; settings: read-out: Activity
NCI/ADR-RES = assay: Cytotoxicity against human NCI/ADR-RES cells assessed as cell growth at 8 uM by sulforhodamine B assay relative to control; format: functional; settings: read-out: Activity
NCI-H23 = assay: Cytotoxicity against human NCI-H23 cells by sulforhodamine B assay; format: functional; procedure, shortened: as §1
OVCAR-5 [4] = assay: Cytotoxicity against human OVCAR5 cells by sulforhodamine B assay; format: functional; procedure, shortened: as §1
EKVX [5] = assay: Cytotoxicity against human EKVX cells assessed as cell growth at 80 uM by sulforhodamine B assay relative to control; format: functional; settings: read-out: Activity
DU-145 [6] = assay: Cytotoxicity against human DU145 cells assessed as cell growth at 8 nM by sulforhodamine B assay relative to control; format: functional; settings: read-out: Activity
Procedure, shortened: (§3)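 Run at NCI in the DTP 60-cell-line human tumor panel by standard procedure. Compounds were first screened at a single concentration, then tested at five tenfold-spaced concentrations. GI50 is the concentration reducing treated-cell growth to half that of untreated controls; TGI is the concentration completely halting growth.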

SK-MEL-2 [7] = assay: Cytotoxicity against human SK-MEL-2 cells assessed as cell growth at 8 uM by sulforhodamine B assay relative to control; format: functional; settings: read-out: Activity
T47D [8] = assay: Cytotoxicity against human T47D cells by sulforhodamine B assay; format: functional; procedure, shortened: as §1
OVCAR-3 [9] = assay: Cytotoxicity against human OVCAR3 cells assessed as cell growth at 80 nM by sulforhodamine B assay relative to control; format: functional; settings: read-out: Activity
DU-145 [10] = assay: Cytotoxicity against human DU145 cells assessed as cell growth at 80 uM by sulforhodamine B assay relative to control; format: functional; settings: read-out: Activity
RXF 393 = assay: Cytotoxicity against human RXF393 cells assessed as cell growth at 8 nM by sulforhodamine B assay relative to control; format: functional; settings: read-out: Activity
DU-145 [11] = assay: Cytotoxicity against human DU145 cells by sulforhodamine B assay; format: functional; procedure, shortened: as §2
NCI-H522 = assay: Cytotoxicity against human NCI-H522 cells assessed as cell growth at 8 uM by sulforhodamine B assay relative to control; format: functional; settings: read-out: Activity
786-0 = assay: Cytotoxicity against human 786-0 cells by sulforhodamine B assay; format: functional; procedure, shortened: as §3
COLO 205 = assay: Cytotoxicity against human COLO205 cells assessed as cell growth at 8 nM by sulforhodamine B assay relative to control; format: functional; settings: read-out: Activity; procedure, shortened: as §3
T47D [12] = assay: Cytotoxicity against human T47D cells assessed as cell growth at 80 uM by sulforhodamine B assay relative to control; format: functional; settings: read-out: Activity
SK-MEL-2 [13] = assay: Cytotoxicity against human SK-MEL-2 cells assessed as cell growth at 800 nM by sulforhodamine B assay relative to control; format: functional; settings: read-out: Activity
SF-295 [14] = assay: Cytotoxicity against human SF295 cells assessed as cell growth at 800 nM by sulforhodamine B assay relative to control; format: functional; settings: read-out: Activity
RPMI-8226 = assay: Cytotoxicity against human RPMI8226 cells assessed as cell growth at 80 uM by sulforhodamine B assay relative to control; format: functional; settings: read-out: Activity
HOP-62 = assay: Cytotoxicity against human HOP62 cells assessed as cell growth at 80 nM by sulforhodamine B assay relative to control; format: functional; settings: read-out: Activity
SF-295 [15] = assay: Cytotoxicity against human SF295 cells by sulforhodamine B assay; format: functional; procedure, shortened: as §1
SW-620 = assay: Cytotoxicity against human SW620 cells assessed as cell growth at 800 nM by sulforhodamine B assay relative to control; format: functional; settings: read-out: Activity
U-251 = assay: Cytotoxicity against human U251 cells assessed as cell growth at 80 uM by sulforhodamine B assay relative to control; format: functional; settings: read-out: Activity
SF-268 = assay: Cytotoxicity against human SF268 cells assessed as cell growth at 80 nM by sulforhodamine B assay relative to control; format: functional; settings: read-out: Activity
HCT-15 = assay: Cytotoxicity against human HCT15 cells by sulforhodamine B assay; format: functional; procedure, shortened: as §2
Aspergillus fumigatus = assay: Antimicrobial activity against Aspergillus fumigatus ATCC 90906 by CLSI method; format: functional, organism-based

Work on `C/C=C1\NC(=O)[C@H](Cc2ccccc2)NC(=O)[C@@H](C(C)C)NC(=O)[C@@H]([C@@H](C)CC)NC(=O)[C@H](NC(=O)[C@H](NC(=O)[C@H](CCCNCc2ccc(N3CCOCC3)cc2)NC(=O)[C@H]2CCCN2C(=O)[C@H](NC(=O)[C@@H](NC(=O)[C@@H](NC(=O)[C@H](NC(=O)CCCC(C)C)C(C)C)[C@@H](C)O)C(C)C)C(C)C)[C@@H](C)CC)[C@@H](C)OC(=O)[C@H](C(C)C)NC1=O` yielded a growth at 0.8 µM (HT-29) of 3%, a growth at 8 µM (OVCAR-5 [1]) of -74% and a growth at 80 µM (OVCAR-3 [2]) of -50%. The growth at 0.8 µM (SN12C) was 86%, the growth at 8 µM (HCT-116) was -66% and the growth at 80 µM (MDA-MB-435) was -9%. It also gave a GI50 (MDA-MB-231) of 2630 nM, an LC50 (MDA-MB-231) of over 75900 nM and a TGI (MDA-MB-231; read-out: pTGI (converted)) of 15500 nM. For the same compound, the growth at 0.008 µM (PC-3) was 90%, the GI50 (EKVX [3]) was 776 nM and the TGI (EKVX [3]; read-out: pTGI (converted)) was 1910 nM. The GI50 (SR) was 3020 nM, the LC50 (SR) was over 75900 nM and the TGI (SR; read-out: pTGI (converted)) was 36300 nM. For the same compound, the growth at 0.8 µM (SNB-19) was 90%, the growth at 80 µM (UACC-257) was -28% and the growth at 0.008 µM (SK-MEL-5) was 105%. The growth at 8 µM (NCI/ADR-RES) was -43%, the GI50 (NCI-H23) was 1550 nM and the LC50 (NCI-H23) was 6310 nM. It also gave a TGI (NCI-H23; read-out: pTGI (converted)) of 3090 nM, a GI50 (OVCAR-5 [4]) of 933 nM and a TGI (OVCAR-5 [4]; read-out: pTGI (converted)) of 2190 nM. The growth at 80 µM (EKVX [5]) was -46%, the growth at 0.008 µM (DU-145 [6]) was 99% and the growth at 8 µM (SK-MEL-2 [7]) was -74%. For the same compound, the GI50 (T47D [8]; read-out: GI50) was 167 nM, the TGI (T47D [8]; read-out: TGI) was 466 nM and the GI50 (T47D [8]; read-out: pGI50 (converted)) was 166 nM. It also gave a TGI (T47D [8]; read-out: pTGI (converted)) of 468 nM, a growth at 0.08 µM (OVCAR-3 [9]) of 87% and a growth at 80 µM (DU-145 [10]) of -73%. The growth at 0.008 µM (RXF 393) was 111%, the LC50 (DU-145 [11]) was 513 nM and the GI50 (DU-145 [11]; read-out: GI50) was 128 nM. The TGI (DU-145 [11]; read-out: TGI) was 257 nM, the GI50 (DU-145 [11]; read-out: pGI50 (converted)) was 129 nM and the TGI (DU-145 [11]; read-out: pTGI (converted)) was 257 nM. The growth at 8 µM (NCI-H522) was 40%, the GI50 (786-0) was 1380 nM and the LC50 (786-0) was 4680 nM. For the same compound, the TGI (786-0; read-out: pTGI (converted)) was 2570 nM, the growth at 0.008 µM (COLO 205) was 103% and the growth at 80 µM (T47D [12]) was -7%. It also gave a growth at 0.8 µM (SK-MEL-2 [13]) of 105%, a growth at 0.8 µM (SF-295 [14]) of 101% and a growth at 80 µM (RPMI-8226) of -29%. The growth at 0.08 µM (HOP-62) was 103%, the GI50 (SF-295 [15]) was 1740 nM and the LC50 (SF-295 [15]) was over 75900 nM. The TGI (SF-295 [15]; read-out: pTGI (converted)) was 3890 nM, the growth at 0.8 µM (SW-620) was 75% and the growth at 80 µM (U-251) was -61%. For the same compound, the growth at 0.08 µM (SF-268) was 103%, the GI50 (HCT-15; read-out: GI50) was 264 nM and the TGI (HCT-15; read-out: TGI) was 814 nM. It also gave a GI50 (HCT-15; read-out: pGI50 (converted)) of 263 nM, a TGI (HCT-15; read-out: pTGI (converted)) of 813 nM and a pIC50 (Aspergillus fumigatus) of 5.30. For the same compound, the MFC (Aspergillus fumigatus) was 20 µM (≈ 33.1 µg/mL) and the MIC (Aspergillus fumigatus) was 10 µM (≈ 16.5 µg/mL).
